Measured values from ChEMBL document CHEMBL3856239, “Synthesis and Antiobesity Properties of 6-(4-Chlorophenyl)-3-(4-((3,3-difluoro-1-hydroxycyclobutyl)methoxy)-3-methoxyphenyl)thieno[3,2-d]pyrimidin-4(3H)-one (BMS-814580): A Highly Efficacious Melanin Concentrating Hormone Receptor 1 (MCHR1) Inhibitor” (J Med Chem, 2016).
Converted amounts (≈) assume the structure as drawn.

Columns and labels:
[1] = Solubility of the compound in phosphate buffer at pH 6.4; format: physicochemical
Outline: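 Solubility of parent compounds and prodrugs measured in 50 mM phosphate buffer, pH 6.4.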

Rattus norvegicus [2] = assay: Antiobesity activity in DIO Sprague-Dawley rat model assessed as reduction in body weight at 0.03 mg/kg, po qd for 28 days relative to vehicle control; format: functional; design: scale not given: the % may be the effect or the level left
Outline: (§1)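 Obese male SD rats on diet-induced obesity, 8/group, dosed orally once daily for 28 days with phosphate prodrug (0.03–3 mg/kg parent) in 14% propylene glycol/1% Tween/85% water; rimonabant 10 mg/kg control; pair-fed groups matched to 1 and 3 mg/kg intake; body weight and food measured daily, % change versus vehicle.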

Rattus norvegicus [3] = assay: Antiobesity activity in DIO Sprague-Dawley rat model assessed as reduction in body weight at 0.1 mg/kg, po qd for 28 days relative to vehicle control; format: functional; design: scale not given: the % may be the effect or the level left; outline: as §1
Rattus norvegicus [4] = assay: Antiobesity activity in DIO Sprague-Dawley rat model assessed as reduction in body weight at 0.3 mg/kg, po qd for 28 days relative to vehicle control; format: functional; design: scale not given: the % may be the effect or the level left; outline: as §1
Rattus norvegicus [5] = assay: Antiobesity activity in DIO Sprague-Dawley rat model assessed as reduction in body weight at 1 mg/kg, po qd for 28 days relative to vehicle control; format: functional; design: scale not given: the % may be the effect or the level left; outline: as §1
Rattus norvegicus [6] = assay: Antiobesity activity in DIO Sprague-Dawley rat model assessed as reduction in body weight at 3 mg/kg, po qd for 28 days relative to vehicle control; format: functional; design: scale not given: the % may be the effect or the level left; outline: as §1
[7] = Cmax in dog at 10 mg/kg, po; format: ADME, organism-based, Canis lupus familiaris; design: dose 10 mg/kg, route oral; conditions: in vivo
Outline: (§2)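 Rats, dogs and cynomolgus monkeys, n = 3: parent 1 mg/kg i.v. in PEG400:DMAC:water (70:5:25), or phosphate prodrug 10 mg/kg oral in Methocel:Tween80:water (0.5:0.1:99.4); plasma parent compound, Cmax, Tmax, AUC0-∞, half-life, clearance, Vss and bioavailability derived.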

Rattus norvegicus [8] = assay: Antiobesity activity in DIO Sprague-Dawley rat model assessed as reduction in caloric intake at 0.03 mg/kg, po qd for 28 days relative to vehicle control; format: functional; design: scale not given: the % may be the effect or the level left; outline: as §1
Rattus norvegicus [9] = assay: Antiobesity activity in DIO Sprague-Dawley rat model assessed as reduction in caloric intake at 0.1 mg/kg, po qd for 28 days relative to vehicle control; format: functional; design: scale not given: the % may be the effect or the level left; outline: as §1
Rattus norvegicus [10] = assay: Antiobesity activity in DIO Sprague-Dawley rat model assessed as reduction in caloric intake at 0.3 mg/kg, po qd for 28 days relative to vehicle control; format: functional; design: scale not given: the % may be the effect or the level left; outline: as §1
Rattus norvegicus [11] = assay: Antiobesity activity in DIO Sprague-Dawley rat model assessed as reduction in caloric intake at 1 mg/kg, po qd for 28 days relative to vehicle control; format: functional; design: scale not given: the % may be the effect or the level left; outline: as §1
Rattus norvegicus [12] = assay: Antiobesity activity in DIO Sprague-Dawley rat model assessed as reduction in caloric intake at 3 mg/kg, po qd for 28 days relative to vehicle control; format: functional; design: scale not given: the % may be the effect or the level left; outline: as §1
[13] = Plasma concentration in DIO Sprague-Dawley rat assessed as parent compound level at 0.3 mg/kg, po for 28 days measured after 2 hrs; format: ADME, organism-based
Outline: (§3)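 Obese male DIO SD rats, 8/group, dosed orally once daily for 28 days with phosphate prodrug at 0.03–3 mg/kg. Vehicle 14% propylene glycol/1% Tween/85% water. Body weight and food intake recorded daily. Parent plasma levels at 2 and 24 h; prodrug detection limit <2 nM. Histopathology for biliary toxicity at study end.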

[14] = Plasma concentration in DIO Sprague-Dawley rat assessed as parent compound level at 3 mg/kg, po for 28 days measured after 2 hrs; format: ADME, organism-based; outline: as §3
[15] = Plasma concentration in DIO Sprague-Dawley rat assessed as parent compound level at 0.3 mg/kg, po for 28 days measured after 24 hrs; format: ADME, organism-based; outline: as §3
Rattus norvegicus [16] = assay: Toxicity in DIO Sprague-Dawley rat assessed as biliary lesion at 0.03 to 3 mg/kg, po administered once daily for 28 days by histophalogy analysis; format: organism-based; conditions: in vivo, 672 h; outline: as §3
Rattus norvegicus [17] = assay: Antiobesity activity in once daily orally dosed DIO Sprague-Dawley rat model assessed as reduction in caloric measured after 28 days relative to vehicle control; format: functional, organism-based; outline: as §1
[18] = molecular target: Melanin-concentrating hormone receptor 1 (Homo sapiens, UniProt Q99705); assay: Binding affinity to MCHR1 (unknown origin)
[19] = Protein binding in DIO rat plasma assessed as unbound fraction; format: ADME, cell-free
Outline: (§4)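 Plasma protein binding reported as % free drug in rat, DIO rat, dog, cynomolgus monkey, rabbit and human plasma.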

[20] = Protein binding in dog plasma assessed as unbound fraction; format: ADME, cell-free, Canis lupus familiaris; outline: as §4
[21] = Protein binding in cynomolgus monkey plasma assessed as unbound fraction; format: ADME, cell-free, Macaca fascicularis; outline: as §4
[22] = Protein binding in rabbit plasma assessed as unbound fraction; format: ADME, cell-free, Oryctolagus cuniculus; outline: as §4
[23] = Cmax in rat at 10 mg/kg, po; format: ADME, organism-based; design: dose 10 mg/kg, route oral; conditions: in vivo; outline: as §2
[24] = Cmax in cynomolgus monkey at 10 mg/kg, po; format: ADME, organism-based, Macaca fascicularis; design: dose 10 mg/kg, route oral; conditions: in vivo; outline: as §2
[25] = Tmax in rat at 10 mg/kg, po; format: ADME, organism-based; conditions: in vivo
Outline: (§5)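 Full PK in rat, dog and cynomolgus monkey. Oral arm: phosphate prodrug at 10 mg/kg parent-equivalent in Methocel:Tween80:water (0.5:0.1:99.4). Intravenous arm: parent at 1 mg/kg in PEG400:DMAC:water (70:5:25). n = 3 per species; individual Tmax values reported for dog and monkey.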

[26] = Tmax in dog at 10 mg/kg, po; format: ADME, organism-based, Canis lupus familiaris; conditions: in vivo; outline: as §5
[27] = Tmax in cynomolgus monkey at 10 mg/kg, po; format: ADME, organism-based, Macaca fascicularis; conditions: in vivo; outline: as §5
[28] = AUC in rat at 10 mg/kg, po; format: ADME, organism-based; conditions: in vivo; outline: as §2
[29] = AUC in dog at 10 mg/kg, po; format: ADME, organism-based, Canis lupus familiaris; conditions: in vivo; outline: as §2
[30] = AUC in cynomolgus monkey at 10 mg/kg, po; format: ADME, organism-based, Macaca fascicularis; conditions: in vivo; outline: as §2
[31] = Oral bioavailability in rat at 10 mg/kg; format: ADME, organism-based; conditions: in vivo; outline: as §5
[32] = Oral bioavailability in dog at 10 mg/kg; format: ADME, organism-based, Canis lupus familiaris; conditions: in vivo; outline: as §5
[33] = Oral bioavailability in cynomolgus monkey at 10 mg/kg; format: ADME, organism-based, Macaca fascicularis; conditions: in vivo; outline: as §5
Rattus norvegicus [34] = assay: Toxicity in rat assessed as hepatobiliary lesions up to 100 mg/kg administered for 30 days; format: organism-based; conditions: in vivo, 720 h
Outline: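 Rats dosed daily with the phosphate prodrug for 30 days at up to 100 mg/kg; hepatobiliary lesions examined.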

[35] = Plasma concentration in DIO Sprague-Dawley rat assessed as parent compound level at 3 mg/kg, po for 28 days measured after 24 hrs

Sequence of Melanin-concentrating hormone receptor 1 (Q99705 whole entry): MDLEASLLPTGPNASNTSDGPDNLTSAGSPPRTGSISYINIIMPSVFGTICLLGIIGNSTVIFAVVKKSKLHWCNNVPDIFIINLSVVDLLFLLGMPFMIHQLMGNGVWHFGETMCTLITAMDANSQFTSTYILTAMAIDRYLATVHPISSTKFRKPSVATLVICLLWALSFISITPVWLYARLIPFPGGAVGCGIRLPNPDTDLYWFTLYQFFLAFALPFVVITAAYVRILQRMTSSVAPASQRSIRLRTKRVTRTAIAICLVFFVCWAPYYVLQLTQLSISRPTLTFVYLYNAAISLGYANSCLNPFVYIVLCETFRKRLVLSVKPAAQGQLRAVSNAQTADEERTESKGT

solubility [1]: 4 µg/mL (≈ 6.84 µM) | Cmax [7]: 1200 nM | concentration at 2 h [13]: 2000 nM | concentration at 2 h [14]: 13500 nM | concentration at 24 h [15]: 1200 nM | Ki [18]: 2920 nM | Fu [19]: 0.1% | Fu [20]: 0.3% | Fu [21]: 0.4% | Fu [22]: 0.2% | Cmax [23]: 4000 nM | Cmax [24]: 1200 nM | Tmax [25]: 6.7 h | Tmax [26]: 9.3 h | Tmax [27]: 10.7 h | AUC [28]: 107 µM·h | AUC [29]: 15.3 µM·h | AUC [30]: 87 µM·h | bioavailability [31]: 54% | bioavailability [32]: 33% | bioavailability [33]: 46% | concentration at 24 h [35]: 14400 nM
Compound: COc1cc(-n2cnc3cc(-c4ccc(Cl)cc4)sc3c2=O)ccc1OCC1(OP(=O)(O)O)CC(F)(F)C1
Activity (Rattus norvegicus [2]): 1.7% | Activity (Rattus norvegicus [3]): 3.2% | Activity (Rattus norvegicus [4]): 5% | Activity (Rattus norvegicus [5]): 6.6% | Activity (Rattus norvegicus [6]): 7.8% | Activity (Rattus norvegicus [8]): 6.5% | Activity (Rattus norvegicus [9]): 10.5% | Activity (Rattus norvegicus [10]): 12.8% | Activity (Rattus norvegicus [11]): 14.5% | Activity (Rattus norvegicus [12]): 14.7% | Activity (Rattus norvegicus [16]): Non-Toxic | inhibition (Rattus norvegicus [17]): Dose-dependent effect | Activity (Rattus norvegicus [34]): Non-Toxic
